According to ChEMBL document CHEMBL1153581, “Synthesis, antiviral and anticancer activity of some novel thioureas derived from N-(4-nitro-2-phenoxyphenyl)-methanesulfonamide” (Eur J Med Chem, 2009):
Values after ≈ are worked out from the molar mass of the structure shown.

Experiments:
HeLa = test: Cytotoxicity against human HeLa cells assessed as change in cell morphology; type: functional
How it was run: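 The minimum cytotoxic concentration (MCC) is the concentration causing a microscopically detectable alteration of cell morphology in the uninfected host cell culture.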

Human alphaherpesvirus 1 [1] = test: Antiviral activity against HSV1 KOS infected in HEL cells assessed as protection against virus-induced cytopathogenicity; type: functional; settings: Human alphaherpesvirus 1, KOS
Human alphaherpesvirus 2 = test: Antiviral activity against Herpes simplex virus 2 infected in HEL cells assessed as protection against in virus-induced cytopathogenicity; type: functional
[2] = test system: Vesicular stomatitis virus; test: Antiviral activity against sVesicular stomatitis virus infected in HEL cells assessed as protection against virus-induced cytopathogenicity; type: functional
Human alphaherpesvirus 1 [3] = test: Antiviral activity against acyclovir-resistant thymidine kinase-deficient HSV1 KOS infected in human HEL cells assessed as protection against virus-induced cytopathogenicity; type: functional; settings: Human alphaherpesvirus 1, KOS
[4] = test system: Vesicular stomatitis virus; test: Antiviral activity against Vesicular stomatitis virus infected in human HeLa cells assessed as protection against virus-induced cytopathogenicity; type: functional
Coxsackievirus B4 [5] = test: Antiviral activity against Coxsackievirus B4 infected in human HeLa cells assessed as protection against virus-induced cytopathogenicity; type: functional; settings: Enterovirus B
[6] = test system: Respiratory syncytial virus; test: Antiviral activity against RSV infected in human HeLa cells assessed as protection against virus-induced cytopathogenicity; type: functional
Human respirovirus 3 = test: Antiviral activity against Parainfluenza-3 virus infected in african green monkey Vero cells assessed as protection against virus-induced cytopathogenicity; type: functional
[7] = test system: Mammalian orthoreovirus 1; test: Antiviral activity against Reovirus 1 infected in african green monkey Vero cells assessed as protection against virus-induced cytopathogenicity; type: functional
Sindbis virus = test: Antiviral activity against Sindbis virus infected in african green monkey Vero cells assessed as protection against virus-induced cytopathogenicity; type: functional
Coxsackievirus B4 [8] = test: Antiviral activity against Coxsackievirus B4 infected in african green monkey Vero cells assessed as protection against virus-induced cytopathogenicity; type: functional; settings: Enterovirus B
Punta Toro virus = test: Antiviral activity against Punta Toro virus infected in african green monkey Vero cells assessed as protection against virus-induced cytopathogenicity; type: functional
[9] = Cytotoxicity against HEL cells assessed as change in cell morphology; type: cell-based; settings: human
How it was run: (§1)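 HEL cell cultures examined under the microscope. Minimal cytotoxic concentration (MCC) is the concentration that causes a microscopically detectable alteration of cell morphology. Compounds were tested at subtoxic concentrations alongside the antiviral tests.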

[10] = Cytotoxicity against african green monkey Vero cells assessed as change in cell morphology; type: cell-based; settings: chlorocebus sabaeus
How it was run: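 Vero cell cultures were used for the broad-spectrum antiviral screen. The MCC endpoint is the lowest concentration that causes a microscopically detectable alteration of cell morphology. Activity was called when 5 × MIC < MCC.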

Human betaherpesvirus 5 = test: Antiviral activity against Cytomegalovirus AD169 infected in HEL cells assessed as reduction in virus plaque formation; type: functional, organism-based; settings: Human betaherpesvirus 5, AD169, HEL
How it was run: (§2)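 Plaque reduction in HEL cells against CMV (AD-169, Davis) or VZV (TK⁺ OKA, TK⁻ 07/1), using a virus input of 20 PFU. EC50 is the concentration that reduced plaque formation by 50%.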

Cytomegalovirus = test: Antiviral activity against Cytomegalovirus Davis infected in HEL cells assessed as reduction in virus plaque formation; type: functional, organism-based; settings: Human betaherpesvirus 5, Davis; how it was run: as §2
Human alphaherpesvirus 3 [11] = test: Antiviral activity against Varicella Zoster Virus OKA infected in HEL cells assessed as reduction in virus plaque formation; type: functional, organism-based; settings: Human alphaherpesvirus 3, OKA; how it was run: as §2
Human alphaherpesvirus 3 [12] = test: Antiviral activity against thymidine kinase deficient Varicella Zoster Virus 07/1 infected in HEL cells assessed as reduction in virus plaque formation; type: functional, organism-based; settings: Human alphaherpesvirus 3, 07/1, HEL; how it was run: as §2
[13] = Cytotoxicity against Cytomegalovirus infected HEL cells assessed as change in cell morphology; type: cell-based; settings: human; how it was run: as §1
[14] = Cytotoxicity against Cytomegalovirus infected HEL cells assessed as reduction in cell growth; type: cell-based; settings: human
[15] = Cytotoxicity against Varicella Zoster Virus infected human […] cells assessed as change in cell morphology; type: cell-based
[16] = Cytotoxicity against Varicella Zoster Virus infected human […] cells assessed as reduction in cell growth; type: cell-based
[17] = test system: Human immunodeficiency virus 2; test: Antiviral activity against HIV-2 ROD infected human MT4 cells assessed as protection against virus-induced cytopathogenicity; type: functional, organism-based; settings: Human immunodeficiency virus 2, ISOLATE ROD
How it was run: (§3)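 HIV-1 (IIIB) or HIV-2 (ROD) infection of MT-4 cells, scored as protection against virus-induced cytopathicity. IC50 was derived from protection.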

[18] = test system: Human immunodeficiency virus 1; test: Antiviral activity against HIV-1 3B infected human MT4 cells assessed as protection against virus-induced cytopathogenicity; type: functional, organism-based; settings: Human immunodeficiency virus 1, 3B; how it was run: as §3
[19] = Cytotoxicity against HIV-1 3B infected human MT4 cells; type: cell-based; settings: HIV-1 3B-infected MT4 cells

| SMILES | MCC (HeLa) | MIC50 (Human alphaherpesvirus 1 [1]) | MIC50 (Human alphaherpesvirus 2) | MIC50 [2] | MIC50 (Human alphaherpesvirus 1 [3]) | MIC50 [4] | MIC50 (Coxsackievirus B4 [5]) | MIC50 [6] | MIC50 (Human respirovirus 3) | MIC50 [7] | MIC50 (Sindbis virus) | MIC50 (Coxsackievirus B4 [8]) | MIC50 (Punta Toro virus) | MCC [9] | MCC [10] | EC50 (Human betaherpesvirus 5) | EC50 (Cytomegalovirus) | IC50 [17] | IC50 [18] | CC50 [19] | further results |
| --- | --- | --- | --- | --- | --- | --- | --- | --- | --- | --- | --- | --- | --- | --- | --- | --- | --- | --- | --- | --- | --- |
| CCCNC(=S)Nc1ccc(NS(C)(=O)=O)c(Oc2ccccc2)c1 | 200 µg/mL | > 40 µg/mL | > 40 µg/mL | > 40 µg/mL | > 40 µg/mL | > 40 µg/mL | > 40 µg/mL | 40 µg/mL (≈ 105 µM) | > 8 µg/mL | > 8 µg/mL | > 8 µg/mL | > 8 µg/mL | > 8 µg/mL | 200 µg/mL | 40 µg/mL | 54.7 µg/mL (≈ 144 µM) | 54.7 µg/mL (≈ 144 µM) | > 89.3 µg/mL | > 89.3 µg/mL | 89.3 µg/mL (≈ 235 µM) | EC50 (Human alphaherpesvirus 3 [11]): > 20 µg/mL; EC50 (Human alphaherpesvirus 3 [12]): > 20 µg/mL; CC50 [13]: > 100 µg/mL; CC50 [14]: 56 µg/mL (≈ 148 µM); CC50 [15]: 100 µg/mL (≈ 263 µM); CC50 [16]: 56 µg/mL (≈ 148 µM) |
| CNC(=S)Nc1ccc(NS(C)(=O)=O)c(Oc2ccccc2)c1 | > 100 µg/mL | > 100 µg/mL | > 100 µg/mL | > 100 µg/mL | > 100 µg/mL | 100 µg/mL (≈ 285 µM) | > 100 µg/mL | > 100 µg/mL | > 100 µg/mL | > 100 µg/mL | > 100 µg/mL | > 100 µg/mL | > 100 µg/mL | > 100 µg/mL | > 100 µg/mL |  |  | > 125 µg/mL | > 125 µg/mL | > 125 µg/mL |  |
| CS(=O)(=O)Nc1ccc(NC(=S)NCCc2ccccc2)cc1Oc1ccccc1 | 40 µg/mL | > 8 µg/mL | > 8 µg/mL | > 8 µg/mL | > 8 µg/mL | > 8 µg/mL | > 8 µg/mL | > 8 µg/mL | > 1.6 µg/mL | > 1.6 µg/mL | > 1.6 µg/mL | > 1.6 µg/mL | > 1.6 µg/mL | 40 µg/mL | 8 µg/mL | > 20 µg/mL | > 20 µg/mL | > 20.8 µg/mL | > 20.8 µg/mL | 20.8 µg/mL (≈ 47.1 µM) | EC50 (Human alphaherpesvirus 3 [11]): > 20 µg/mL; EC50 (Human alphaherpesvirus 3 [12]): > 20 µg/mL; CC50 [13]: 100 µg/mL (≈ 226 µM); CC50 [14]: 48 µg/mL (≈ 109 µM); CC50 [15]: ≥ 100 µg/mL; CC50 [16]: 48 µg/mL (≈ 109 µM) |
| CS(=O)(=O)Nc1ccc(NC(=S)NC2CCCCC2)cc1Oc1ccccc1 | 40 µg/mL | > 8 µg/mL | > 8 µg/mL | > 8 µg/mL | > 8 µg/mL | > 8 µg/mL | > 8 µg/mL | > 8 µg/mL | > 1.6 µg/mL | > 1.6 µg/mL | > 1.6 µg/mL | > 1.6 µg/mL | > 1.6 µg/mL | 40 µg/mL | 8 µg/mL | > 4 µg/mL | > 4 µg/mL | > 35.3 µg/mL | > 35.3 µg/mL | 35.3 µg/mL (≈ 84.1 µM) | EC50 (Human alphaherpesvirus 3 [11]): > 20 µg/mL; EC50 (Human alphaherpesvirus 3 [12]): > 0.8 µg/mL; CC50 [13]: 20 µg/mL (≈ 47.7 µM); CC50 [14]: 33.6 µg/mL (≈ 80.1 µM); CC50 [15]: ≥ 4 µg/mL; CC50 [16]: 82.4 µg/mL (≈ 196 µM) |
| C=CCNC(=S)Nc1ccc(NS(C)(=O)=O)c(Oc2ccccc2)c1 | 200 µg/mL | > 40 µg/mL | > 40 µg/mL | > 40 µg/mL | > 40 µg/mL | > 40 µg/mL | > 40 µg/mL | 40 µg/mL (≈ 106 µM) | ≥ 24 µg/mL | > 40 µg/mL | > 40 µg/mL | > 40 µg/mL | > 40 µg/mL | 200 µg/mL | 200 µg/mL | 54.7 µg/mL (≈ 145 µM) | 54.7 µg/mL (≈ 145 µM) | > 12.8 µg/mL | > 87.2 µg/mL | 101 µg/mL (≈ 269 µM) | EC50 (Human alphaherpesvirus 3 [11]): 58.5 µg/mL (≈ 155 µM); EC50 (Human alphaherpesvirus 3 [12]): 49 µg/mL (≈ 130 µM); CC50 [13]: > 100 µg/mL; CC50 [14]: 82.4 µg/mL (≈ 218 µM); CC50 [15]: > 100 µg/mL; CC50 [16]: 82.4 µg/mL (≈ 218 µM) |
| CS(=O)(=O)Nc1ccc(NC(=S)NCCc2ccc(Cl)cc2)cc1Oc1ccccc1 | 100 µg/mL | > 100 µg/mL | > 100 µg/mL | > 100 µg/mL | > 100 µg/mL | > 20 µg/mL | > 20 µg/mL | > 20 µg/mL | > 20 µg/mL | > 20 µg/mL | > 20 µg/mL | > 20 µg/mL | > 20 µg/mL | > 100 µg/mL | 100 µg/mL |  |  | > 14.8 µg/mL | > 14.8 µg/mL | 14.8 µg/mL (≈ 31.2 µM) |  |
| CS(=O)(=O)Nc1ccc(NC(=S)NCc2ccccc2)cc1Oc1ccccc1 | 40 µg/mL | > 8 µg/mL | > 8 µg/mL | > 8 µg/mL | > 8 µg/mL | > 8 µg/mL | > 8 µg/mL | > 8 µg/mL | > 8 µg/mL | > 8 µg/mL | > 8 µg/mL | > 8 µg/mL | > 8 µg/mL | 40 µg/mL | 40 µg/mL | > 4 µg/mL | > 4 µg/mL | > 18.3 µg/mL | 20.1 µg/mL (≈ 47.1 µM) | 61.6 µg/mL (≈ 144 µM) | EC50 (Human alphaherpesvirus 3 [11]): > 4 µg/mL; EC50 (Human alphaherpesvirus 3 [12]): > 4 µg/mL; CC50 [13]: 20 µg/mL (≈ 46.8 µM); CC50 [14]: 45.2 µg/mL (≈ 106 µM); CC50 [15]: 20 µg/mL (≈ 46.8 µM); CC50 [16]: 45.2 µg/mL (≈ 106 µM) |
